Data on 5 molecules can be found in paper PMC5600292 (Biochimica et biophysica acta, 2017).

Read-outs that look alike come from different tables or passages of the source.

Assay [1] deals with T1, human recombinant thrombin L99A (Homo sapiens, UniProt P00734, L459A). The conditions noted are these: cited from earlier work; for Km / kcat / kcat/Km: L99A IIa, mean ± SEM; for Km / kcat: SEM.
The target in assay [2] is human recombinant thrombin W215A (Homo sapiens, UniProt P00734, W590A). The note with it: cited from earlier work; for Km / kcat / kcat/Km: W215A IIa, mean ± SEM; for Km / kcat: SEM; for fold reduction of kcat/Km relative to WT thrombin: prior studies.
Assay [3] deals with human recombinant thrombin W60dA (Homo sapiens, UniProt P00734, W413A). The conditions noted are these: W60dA IIa, mean ± SEM, cited from earlier work; for Km / kcat: SEM.
Assay [4] addresses T2, human recombinant thrombin I174A (Homo sapiens, UniProt P00734, I542A). The note with it: cited from earlier work; for Km / kcat / kcat/Km: I174A IIa, mean ± SEM; for Km / kcat: SEM.
Assay [5] has as its target T3, human recombinant thrombin wild-type (WT) (Homo sapiens, UniProt P00734). The note with it: WT IIa, mean ± SEM, cited from earlier work; for Km / kcat: SEM.
Assay [6] deals with human recombinant thrombin W215A/E217A (WE) (Homo sapiens, UniProt P00734, E592A/W590A). The note with it: cited from earlier work; for Km / kcat / kcat/Km: WE (W215A/E217A) IIa, mean ± SEM; for Km / kcat: SEM; for fold decrease in Km relative to WT thrombin: WE thrombin.
Assay [7] deals with human recombinant thrombin Y60aA. The note with it: cited from earlier work; for Km / kcat / kcat/Km: Y60aA IIa, mean ± SEM; for Km / kcat: SEM; for fold decrease in kcat relative to WT thrombin / fold increase in Km relative to WT thrombin: Y60aA thrombin.
The target in assay [8] is T3, human recombinant thrombin wild-type (WT). The experiment in a line: HPLC-based kinetic assay of thrombin-catalyzed hydrolysis of FXIII. Format: biochemical. The conditions noted are these: WT IIa, pH 7.4, 25 °C, average of at least three independent experiments ± SEM. The procedure, abridged: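 Recombinant human thrombin hydrolysed acetylated, amidated FXIII (28–41) activation peptides with V, L, F, W or Y at position 34 (final 75–2500 µM). Reactions ran at 25 °C in 50 mM H3PO4, 100 mM NaCl, 0.1% PEG, pH 7.4, with 6 nM–1 µM thrombin, and kept <17% hydrolysis in 30 min. Timed aliquots were quenched with 12.5% H3PO4. The (28–37) product was quantified by C18 RP-HPLC against calibration curves, giving initial velocities. These were fit to V = Vmax/(1 + Km/[S]), and kcat came from thrombin concentration. Runs were in triplicate.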

Assay [9] concerns the target T2, human recombinant thrombin I174A. The experiment in a line: HPLC-based kinetic assay of FXIII AP hydrolysis, I174A thrombin. It counts as biochemical. The conditions noted are these: for kcat/Km / Km / kcat: I174A IIa, HPLC assay, pH 7.4, 25 °C, average of at least three independent experiments ± SEM; for Km / kcat: SEM. The procedure, abridged:
(§1)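 Synthetic Ac-/-NH2 FXIII (28–41) AP peptides (V34, L34, F34, W34, Y34) were used at 75–2500 µM final in 50 mM H3PO4, 100 mM NaCl, 0.1% PEG, pH 7.4, 25 °C. Recombinant human thrombin (6 nM–1 µM) started the reaction; aliquots were quenched with 12.5% H3PO4, keeping hydrolysis below 17% in 30 min. The (28–37) product was quantified by RP-HPLC against calibration curves. Initial velocities were fitted to V = Vmax/(1+Km/[S]), kcat taken from thrombin concentration, in triplicate.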

In assay [10] the target is T1, human recombinant thrombin L99A. Nature of the assay: HPLC-based kinetic assay of FXIII AP hydrolysis, L99A thrombin. Format: biochemical. The note with it: L99A IIa, HPLC assay, pH 7.4, 25 °C, average of at least three independent experiments ± SEM. The procedure, abridged: as §1
For assay [11], the system named is WT recombinant human thrombin. Nature of the assay: Gel electrophoresis. Format: biochemical. The note with it: 1 µM FXIII variant, 30 nM thrombin, 37°C. The procedure, abridged: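 Full-length FXIII-A V34X variants were expressed GST-tagged in E. coli BL21(DE3) Gold by auto-induction, then freed from the tag by on-column PreScission digestion. 1 µM variant was incubated with 30 nM WT recombinant human thrombin at 37°C. Aliquots were taken at 1–30 min, quenched with 6 µM PPACK plus reducing buffer, and frozen at −80°C. Samples ran on 8% SDS-PAGE with Coomassie stain; densitometry followed the 83 kDa intact and 79 kDa cleaved bands.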

In general, Km refers to the concentration of substrate that gives half-maximal velocity. One may read the kcat as the maximal rate divided by the concentration of active sites. Usually kcat/Km stands for the turnover number divided by the Michaelis constant. For “Ac-TVELQGVVPRGVNL-NH2 [FXIII (28–41) V34 AP]”, the Michaelis constant (Km) was 2070 ± 414 µM in assay [1]; 2370 ± 372 µM in assay [2]; 1380 ± 422 µM in assay [3]; 204 ± 36 µM in [4]; 298 ± 42 µM in assay [5]; 745 ± 98 µM in assay [6]. For the same molecule, the Michaelis constant (Km) in assay [7] is 678 ± 120 µM. The kcat was 0.89 ± 0.07 s⁻¹ in assay [1]; 5.53 ± 0.017 s⁻¹ in assay [2]; 0.86 ± 0.046 s⁻¹ in [3]; 5.37 ± 0.01 s⁻¹ in assay [4]; 2.57 ± 0.005 s⁻¹ in assay [5]; 0.117 ± 0.008 s⁻¹ in assay [6]. Also, the kcat in assay [7] is 0.048 ± 0.0032 s⁻¹. The kcat/Km in [1] was 430 ± 100 M⁻¹ s⁻¹; in [2], 2300 ± 700 M⁻¹ s⁻¹; in [3] it was 630 ± 190 M⁻¹ s⁻¹; in assay [4], 26000 ± 100 M⁻¹ s⁻¹; in [5], 8600 ± 1000 M⁻¹ s⁻¹; in [6], 160 ± 20 M⁻¹ s⁻¹. Also, the kcat/Km in [7] is 71 ± 13 M⁻¹ s⁻¹. The “fold decrease in kcat relative to WT thrombin” value in assay [1] (L99A thrombin) is 3–4 fold; in [7], 54 to 61 fold. Also, the “fold reduction of kcat/Km relative to WT thrombin” value in assay [2] (W215A thrombin) is listed as 4 fold. The “fold increase in kcat relative to WT thrombin” value in [4] (I174A thrombin) is given as 2 fold. In assay [7], the “fold increase in Km relative to WT thrombin” value is recorded as 2 fold.

Consider “Ac-TVELQGYVPRGVNL-NH2 [FXIII (28–41) Y34 AP]”, for which the kcat/Km amounted to 4600 ± 900 M⁻¹ s⁻¹ in assay [8], 3300 ± 2000 M⁻¹ s⁻¹ in assay [9] and 39000 ± 9800 M⁻¹ s⁻¹ in [10]. For the same molecule, the values for the Michaelis constant (Km) in assay [8] (SEM), in assay [9] and in assay [10] (SEM) were 484 ± 88 µM, 349 ± 120 µM and 347 ± 80 µM, respectively. Moreover, the turnover number (kcat) amounted to 2.23 ± 0.18 s⁻¹ in [8] (SEM), 1.17 ± 0.16 s⁻¹ in assay [9] and 13.5 ± 1.4 s⁻¹ in assay [10] (SEM). Besides, the “fold decrease in Km relative to WT thrombin” value in assay [9] (I174A thrombin, current work) turned out to be 1.4 fold. In addition, in [9] (I174A thrombin, current work), the “fold decrease in kcat relative to WT thrombin” value is 2 fold.

On to “Ac-TVELQGFVPRGVNL- NH2 [FXIII (28–41) F34 AP]”, for which the Michaelis constant (Km) is 570 ± 125 µM in assay [1]; 437 ± 81 µM in assay [2]; 920 ± 88 µM in [9]; 435 ± 98 µM in [3]; 442 ± 93 µM in assay [5]; 190 ± 43 µM in [6]. Besides, the catalytic constant (kcat) was 2.71 ± 0.3 s⁻¹ in assay [1]; 1.97 ± 0.14 s⁻¹ in [2]; 6.08 ± 0.25 s⁻¹ in assay [9]; 1.46 ± 0.15 s⁻¹ in assay [3]; 6.27 ± 0.54 s⁻¹ in [5]; 0.07 ± 0.007 s⁻¹ in assay [6]. Besides, the catalytic efficiency (kcat/Km) was 4800 ± 120 M⁻¹ s⁻¹ in assay [1]; 4500 ± 900 M⁻¹ s⁻¹ in assay [2]; 6600 ± 690 M⁻¹ s⁻¹ in assay [9]; 3400 ± 800 M⁻¹ s⁻¹ in assay [3]; 14000 ± 3000 M⁻¹ s⁻¹ in assay [5]; 360 ± 80 M⁻¹ s⁻¹ in assay [6]. Besides, the figures for the “fold decrease in kcat relative to WT thrombin” value in [1] (L99A thrombin) and in assay [2] (W215A thrombin) were 2 fold and 3 fold, respectively. The “fold reduction of kcat/Km relative to WT thrombin” value in assay [2] (W215A thrombin) was 3 fold. The “fold decrease in Km relative to WT thrombin” value in [6] is listed as 2 fold.

On to “Ac-TVELQGLVPRGVNL-NH2 [FXIII (28–41) L34 AP]”, for which the Km was 1930 ± 354 µM in assay [1]; 3620 ± 470 µM in assay [2]; 1000 ± 201 µM in [3]; 1110 ± 247 µM in assay [4]; 315 ± 42 µM in assay [5]; 142 ± 28 µM in [6]. Also, the Km in [7] was 696 ± 116 µM. The kcat in [1] is 5.94 ± 0.02 s⁻¹; in assay [2], 5.31 ± 0.002 s⁻¹; in [3] it was 5.07 ± 0.021 s⁻¹; in assay [4], 10.2 ± 0.04 s⁻¹; in assay [5], 22.9 ± 0.003 s⁻¹; in assay [6], 0.052 ± 0.003 s⁻¹. In assay [7], the kcat was 0.37 ± 0.012 s⁻¹. Further, the specificity constant (kcat/Km) in assay [1] is 3100 ± 200 M⁻¹ s⁻¹; in [2], 1500 ± 200 M⁻¹ s⁻¹; in [3], 5100 ± 1000 M⁻¹ s⁻¹; in assay [4], 9100 ± 2000 M⁻¹ s⁻¹; in assay [5], 73000 ± 1200 M⁻¹ s⁻¹; in assay [6], 370 ± 100 M⁻¹ s⁻¹. Besides, the specificity constant (kcat/Km) in assay [7] was 530 ± 120 M⁻¹ s⁻¹. Moreover, the “fold advantage in kcat/Km relative to V34” value in assay [1] (L99A thrombin) was 7 fold. Besides, the “fold decrease in kcat relative to WT thrombin” value in assay [1] (L99A thrombin) is listed as 3–4 fold; in assay [4] (I174A thrombin), 2 fold; in assay [7], 54 to 61 fold. Also, the “fold decrease in Km relative to WT thrombin” value in assay [6] was 2 fold. For the same molecule, in assay [7], the “fold increase in Km relative to WT thrombin” value is on record as 2 fold.

B1: FXIII V34: full-length recombinant FXIII-A V34 expressed in E. coli (protein, UniProt P00488 1-732, looked up)
chain: MSETSRTAFGGRRAVPPNNSNAAEDDLPTVELQGVVPRGVNLQEFLNVTSVHLFKERWDTNKVDHHTDKYENNKLIVRRGQSFYVQIDFSRPYDPRRDLFRVEYVIGRYPQENKGTYIPVPIVSELQSGKWGAKIVMREDRSVRLSIQSSPKCIVGKFRMYVAVWTPYGVLRTSRNPETDTYILFNPWCEDDAVYLDNEKEREEYVLNDIGVIFYGEVNDIKTRSWSYGQFEDGILDTCLYVMDRAQMDLSGRGNPIKVSRVGSAMVNAKDDEGVLVGSWDNIYAYGVPPSAWTGSVDILLEYRSSENPVRYGQCWVFAGVFNTFLRCLGIPARIVTNYFSAHDNDANLQMDIFLEEDGNVNSKLTKDSVWNYHCWNEAWMTRPDLPVGFGGWQAVDSTPQENSDGMYRCGPASVQAIKHGHVCFQFDAPFVFAEVNSDLIYITAKKDGTHVVENVDATHIGKLIVTKQIGGDGMMDITDTYKFQEGQEEERLALETALMYGAKKPLNTEGVMKSRSNVDMDFEVENAVLGKDFKLSITFRNNSHNRYTITAYLSANITFYTGVPKAEFKKETFDVTLEPLSFKKEAVLIQAGEYMGQLLEQASLHFFVTARINETRDVLAKQKSTVLTIPEIIIKVRGTQVVGSDMTVTVEFTNPLKETLRNVWVHLDGPGVTRPMKKMFREIRPNSTVQWEEVCRPWVSGHRKLIASMSSDSLRHVYGELDVQIQRRPSM
modifications: full-length
Regarding B1, the “time at which cleavage started to be visible” value in assay [11] (SDS-PAGE) was determined as 2 min. Further, in assay [11] (SDS-PAGE densitometry), the “cleavage of full-length FXIII by thrombin at 10 min” value stood at 50% and the “time to full cleavage of full-length FXIII” value is on record as around 30 min.
